Test results from ChEMBL document CHEMBL1124761, “Polyamine analogues with antitumor activity” (J Med Chem, 1990).
Calls of active or inactive are those of the source. The rule behind the calls is not given here.

Experiments:
L1210 [1] = experiment: Effect of 25 mg/kg putrescine coadministered with 25 mg/kg compound on the tumor cell concentration (L1210) of compound; format: functional, Mus musculus
Summary of the method: (§1)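 BDF1 male mice bearing ip L1210 cells. Starting day 4, ip dosing with analogue, alone or with putrescine or spermidine, at the doses indicated. Killed 4 h after the final dose; tumour cells recovered by peritoneal lavage. Drug and polyamines quantified by HPLC, pmol/10^6 cells, mean of three determinations.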

L1210 [2] = experiment: Effect of 25 mg/kg putrescine coadministered with 25 mg/kg compound on the tumor cell concentration (L1210) of spermine; format: functional, Mus musculus; summary of the method: as §1
L1210 [3] = experiment: Effect of 25 mg/kg putrescine coadministered with 25 mg/kg compound on the tumor cell concentration (L1210) of spermidine; format: functional, Mus musculus; summary of the method: as §1
L1210 [4] = experiment: Effect of 25 mg/kg putrescine coadministered with 25 mg/kg compound on the tumor cell concentration (L1210) of putrescine; format: functional, Mus musculus; summary of the method: as §1
L1210 [5] = experiment: Tested for the T/C (survival time treated/survival time control x 100) after intraperitoneal administration of 50 mg/Kg in 10 E 5 L1210 cells on day 0; not active; format: functional; conditions: Mus musculus
[6] = target: Peroxisomal N(1)-acetyl-spermine/spermidine oxidase (Mus musculus) (UniProt Q8C0L6); experiment: Tested for the in vivo inhibitory activity against polyamine oxidase in mice at a dose of 1 mg/kg; format: functional, organism-based; design: dose 1 mg/kg
Sequence of Peroxisomal N(1)-acetyl-spermine/spermidine oxidase (Mus musculus) (Q8C0L6 whole entry): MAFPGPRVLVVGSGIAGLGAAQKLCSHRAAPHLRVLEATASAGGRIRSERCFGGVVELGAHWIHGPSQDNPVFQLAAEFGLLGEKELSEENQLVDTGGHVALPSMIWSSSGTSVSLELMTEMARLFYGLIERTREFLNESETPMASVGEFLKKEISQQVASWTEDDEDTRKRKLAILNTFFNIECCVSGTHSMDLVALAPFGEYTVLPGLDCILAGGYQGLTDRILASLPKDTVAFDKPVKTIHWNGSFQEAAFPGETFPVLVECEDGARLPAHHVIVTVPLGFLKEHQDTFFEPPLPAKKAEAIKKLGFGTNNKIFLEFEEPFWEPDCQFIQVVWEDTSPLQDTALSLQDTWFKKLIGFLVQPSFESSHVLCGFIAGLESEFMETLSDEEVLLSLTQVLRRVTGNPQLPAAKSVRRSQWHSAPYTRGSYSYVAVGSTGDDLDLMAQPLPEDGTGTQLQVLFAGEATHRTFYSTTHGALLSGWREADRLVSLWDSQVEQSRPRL
Summary of the method: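 Mice received drug ip 24 h before sacrifice. Liver homogenised and polyamine oxidase activity assayed. Protein by Bradford method with BSA standard.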

[7] = Tested for in vitro half life period against polyamine oxidase after intraperitoneal administration; format: ADME; conditions: ip
L1210 [8] = experiment: Effect of 25 mg/kg putrescine or spermidine coadministered with 25 mg/kg compound on the tumor cell concentration (L1210) of spermidine; format: functional, Mus musculus; summary of the method: as §1
L1210 [9] = experiment: Modulation of the antitumor activity against L1210 Leukemia at 25 mg/kg along with 25 mg/kg putrescine days 1-7, 1 dose / day; format: functional, Mus musculus
L1210 [10] = experiment: Modulation of the antitumor activity against L1210 Leukemia by 25 mg/kg ip days 1-7, 1 dose/day; format: functional, Mus musculus; conditions: route intraperitoneal
L1210 [11] = experiment: Tested for the T/C (survival time treated /survival time control x 100) after intraperitoneal administration of 5 mg/kg in 10 E 5 L1210 cells on day 0; format: functional, Mus musculus
Summary of the method: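 Male BDF1 mice, in groups of six, were inoculated ip with 10^5 L1210 cells on day 0. Tetrahydrochloride salts were given at 5 mg/kg every 3 h (×4) on days 3-5. T/C = survival time treated/survival time control × 100.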

L1210 [12] = experiment: Effect of 25 mg/kg putrescine or spermidine coadministered with 25 mg/kg compound on the tumor cell concentration (L1210) of putrescine; format: functional, Mus musculus; summary of the method: as §1
L1210 [13] = experiment: Effect of 25 mg/kg putrescine or spermidine coadministered with 25 mg/kg compound on the tumor cell concentration (L1210) of spermine; format: functional, Mus musculus; summary of the method: as §1
L1210 [14] = experiment: Effect of 25 mg/kg putrescine or spermidine coadministered with 25 mg/kg compound on the tumor cell concentration (L1210) of compound; format: functional, Mus musculus; summary of the method: as §1
L1210 [15] = experiment: Modulation of the antitumor activity against L1210 Leukemia at 25 mg/kg along with 25 mg/kg spermidine days 1-7, 1 dose / day; format: functional, Mus musculus
L1210 [16] = experiment: Effect of 25 mg/kg spermidine coadministered with 25 mg/kg compound on the tumor cell concentration (L1210) of spermidine; format: functional, Mus musculus; summary of the method: as §1
L1210 [17] = experiment: Effect of 25 mg/kg spermidine coadministered with 25 mg/kg compound on the tumor cell concentration (L1210) of putrescine; format: functional, Mus musculus; summary of the method: as §1
L1210 [18] = experiment: Effect of 25 mg/kg spermidine coadministered with 25 mg/kg compound on the tumor cell concentration (L1210) of spermine; format: functional, Mus musculus; summary of the method: as §1
L1210 [19] = experiment: Effect of 25 mg/kg spermidine coadministered with 25 mg/kg compound on the tumor cell concentration (L1210) of compound; format: functional, Mus musculus; summary of the method: as §1
L1210 [20] = experiment: (§2) Antitumor activity against L1210 leukemia in BDF1 male mice at the dose of 10 mg/kg when given with 5.0 mg/kg of diallenylputrescine; format: functional, Mus musculus
Summary of the method: (§3)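 BDF1 male mice were inoculated ip with 10^5 L1210 cells on day 0. Agents were given ip once daily on days 1-9, alone or with diallenylputrescine at 2.5 or 5.0 mg/kg. Mean survival time was reported ± SD (n=5). %T/C = treated survival/control survival × 100.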

L1210 [21] = experiment: (§4) Antitumor activity against L1210 leukemia in BDF1 male mice at the dose of 5 mg/kg when given with 5.0 mg/kg of diallenylputrescine; format: functional, Mus musculus
Summary of the method: (§5)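 L1210 leukemia, 10^5 cells inoculated ip into BDF1 male mice on day 0. Analogue given ip once daily on days 1-9; where stated, diallenylputrescine (PAO inhibitor) was co-given at 2.5 or 5.0 mg/kg. Mean survival time ± SD (n=5). %T/C = treated survival time/control survival time × 100.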

L1210 [22] = experiment: as §4; format: functional, Mus musculus; summary of the method: as §3; remark: listed apart in the source
L1210 [23] = experiment: as §2; format: functional, Mus musculus; summary of the method: as §5; remark: listed apart in the source
L1210 [24] = experiment: (§6) Antitumor activity against L1210 leukemia in BDF1 male mice at the dose of 10 mg/kg; format: functional, Mus musculus; summary of the method: as §5
L1210 [25] = experiment: (§7) Antitumor activity against L1210 leukemia in BDF1 male mice at the dose of 5 mg/kg; format: functional, Mus musculus; summary of the method: as §5
L1210 [26] = experiment: as §6; format: functional, Mus musculus; summary of the method: as §3; remark: listed apart in the source
L1210 [27] = experiment: as §7; format: functional, Mus musculus; design: unit not given here; summary of the method: as §3
L1210 [28] = experiment: Tested for the T/C (survival time treated /survival time control x 100) after intraperitoneal administration of 25 mg/kg in 10 E 5 L1210 cells on day 0; format: functional, Mus musculus
L1210 [29] = experiment: (§8) Antitumor activity against L1210 leukemia in BDF1 male mice at the dose of 5 mg/kg when given with 2.5 mg/kg of diallenylputrescine; format: functional, Mus musculus; summary of the method: as §5
L1210 [30] = experiment: as §8; format: functional, Mus musculus; summary of the method: as §3; remark: listed apart in the source

For `NCCCCN.NCCCNCCCCCCCCNCCCN`, the Effect (L1210 [1]) was 520 pM (10e6*cells)-1, the Effect (L1210 [2]) was 799 pM (10e6*cells)-1 and the Effect (L1210 [3]) was 1060 pM (10e6*cells)-1. The Effect (L1210 [4]) was 120 pM (10e6*cells)-1.

In the case of `NCCCS(=O)(=O)CCCN`, the T/C (L1210 [5]) is reported as “inactive”.

For `NCCCSCCCN`, the T/C (L1210 [5]) was “inactive”.

With `CNCCCNCCCNC` the T/C (L1210 [5]) was “inactive”.

With `NCCCOCCCN` the T/C (L1210 [5]) was “inactive”.

In the case of `C=C=CCNCCCNCCCNCC=C=C`, the T/C (L1210 [5]) is reported as “inactive”, the PAO activity (pM min-1 mg-1) [6] is reported as 1 and the T50 [7] is reported as 4 min.

For `NCCCCCCCCNCCCN`, the T/C (L1210 [5]) was “inactive”.

For `Cl.Cl.Cl.Cl.NCCCNCCCCCCCCNCCCN`, the Effect (L1210 [8]) was 1711 pM (10e6*cells)-1, the Mean survival time (L1210 [9]) was 15 days and the Mean survival time (L1210 [10]) was 16.2 days. The T/C (L1210 [11]) was 350%, the Effect (L1210 [12]) was 37.4 pM (10e6*cells)-1 and the Effect (L1210 [13]) was 1110 pM (10e6*cells)-1. For the same molecule, the Effect (L1210 [14]) was 580 pM (10e6*cells)-1 and the Mean survival time (L1210 [15]) was 8.3 days.

For `CN(CCCN)CCCN`, the T/C (L1210 [5]) was “inactive”.

In the case of `c1ccc(CNCCCNCCCCCCCCNCCCNCc2ccccc2)cc1`, the T/C (L1210 [5]) is reported as “inactive”.

For `NCCCCNCCCN.NCCCNCCCCCCCCNCCCN`, the Effect (L1210 [16]) was 2174 pM (10e6*cells)-1, the Effect (L1210 [17]) was 51.7 pM (10e6*cells)-1 and the Effect (L1210 [18]) was 817 pM (10e6*cells)-1. For the same molecule, the Effect (L1210 [19]) was 114 pM (10e6*cells)-1.

In the case of `CN(C)CCCNCCCN(C)C`, the T/C (L1210 [5]) is reported as “inactive”.

For `CCNCCCNCCCCCCCCNCCCNCC.Cl.Cl.Cl.Cl`, the Mean survival time (L1210 [20]) was 23, the T/C (L1210 [21]) was 142% and the T/C (L1210 [11]) was 135%. It also gave a Mean survival time (L1210 [22]) of 11.4, a T/C (L1210 [23]) of 287% and a T/C (L1210 [24]) of 112%. For the same molecule, the T/C (L1210 [25]) was 122%, the Mean survival time (L1210 [26]) was 9 and the Mean survival time (L1210 [27]) was 9.8.

`NCCCNCCCN` [NORSPERMIDINE] showed a T/C (L1210 [28]) of 179%.

With `NCCCCCCCN` the T/C (L1210 [5]) was “inactive”.

For `CN(C)CCCNCCCCCCCCNCCCN(C)C`, the T/C (L1210 [5]) was “inactive”.

`CCNCCCNCCCCCCCCNCCCN.Cl.Cl.Cl.Cl` showed a Mean survival time (L1210 [20]) of 12.4, a T/C (L1210 [21]) of 105% and a T/C (L1210 [11]) of 145%. The Mean survival time (L1210 [22]) was 8.4, the T/C (L1210 [23]) was 155% and the T/C (L1210 [24]) was 112%. The T/C (L1210 [25]) was 100%, the Mean survival time (L1210 [26]) was 9 and the Mean survival time (L1210 [27]) was 7.6.

With `C=C=CCNCCCNCCCCCCCCNCCCNCC=C=C.Cl.Cl.Cl.Cl` the T/C (L1210 [5]) was “inactive”, the PAO activity [6] was 4.1 pM/min and the T50 [7] was 2 min.

With `CN(CCCN)CCCCCCCCN(C)CCCN` the T/C (L1210 [5]) was “inactive”.

In the case of `CCCNCCCNCCCCCCCCNCCCNCCC`, the T/C (L1210 [5]) is reported as “inactive”.

Molecule `CC(N)CCNCCCCCCCCNCCC(C)N.Cl.Cl.Cl.Cl` (centres undefined) has a T/C (L1210 [29]) of 376%, a T/C (L1210 [11]) of 206% and a T/C (L1210 [25]) of 195%. The Mean survival time (L1210 [30]) was 25.6 and the Mean survival time (L1210 [27]) was 13.3.

For `CNCCCCCCCCNC`, the T/C (L1210 [5]) was “inactive”.

For `CC(CCN)NCCCCCCCCNC(C)CCN` (centres undefined), the T/C (L1210 [5]) was “inactive”.

For `NCCCCCCCCN`, the T/C (L1210 [5]) was “inactive”.

With `CCCCNCCCNCCCCCCCCNCCCNCCCC` the T/C (L1210 [5]) was “inactive”.

With `C=C=CCNCCCCNCC=C=C` the T50 [7] was 1 min.

For `NCCCCSCCCN`, the T/C (L1210 [5]) was “inactive”.

`CNCCCNCCCCCCCCNCCCNC.Cl.Cl.Cl.Cl` gave a Mean survival time (L1210 [20]) of 25.4, a T/C (L1210 [21]) of 157% and a T/C (L1210 [11]) of 206%. It also gave a Mean survival time (L1210 [22]) of 12.6, a T/C (L1210 [23]) of 317% and a T/C (L1210 [24]) of 172%. For the same molecule, the T/C (L1210 [25]) was 142%, the Mean survival time (L1210 [26]) was 13.8 and the Mean survival time (L1210 [27]) was 11.4.

With `NCCCNCCCOCCCNCCCN` the T/C (L1210 [5]) was “inactive”.
